High-throughput results (PubChem)
The list is not random: actives were taken first. Their share in the collection is about 3.5%.
MrgX1 ag – agonists of human MrgX1 receptor, primary screen, HEK293 cells, Fluo-4 calcium flux. Mas-related G-protein coupled receptor member X1 (Homo sapiens), Q96LB2. Fluo-4 calcium fluorescence, agonist mode; stronger effect = higher value. B-score at 10 µM. actives 0.44% (n = 310,000). AID 588627, 2011;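 active = calcium response B-score plate-corrected fluorescence ratio at least 3 library SD, with starting fluorescence B-score inside 5 SD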
Target sequence (Q96LB2 whole entry, looked up): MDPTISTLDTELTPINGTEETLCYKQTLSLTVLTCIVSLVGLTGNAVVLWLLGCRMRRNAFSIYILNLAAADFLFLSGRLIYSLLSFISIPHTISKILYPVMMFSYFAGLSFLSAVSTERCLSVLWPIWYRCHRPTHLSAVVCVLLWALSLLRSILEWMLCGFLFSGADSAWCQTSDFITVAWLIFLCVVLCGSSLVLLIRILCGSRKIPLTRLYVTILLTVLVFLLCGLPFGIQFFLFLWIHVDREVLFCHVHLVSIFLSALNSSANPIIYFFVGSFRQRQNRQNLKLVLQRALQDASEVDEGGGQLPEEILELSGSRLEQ
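times = overnight plating, then 30 min 37 °C plus 30 min room-temperature dye loading | assay system = stable human MrgX1 HEK293 cell line | input = fifteen thousand cells per well | signal = kinetic calcium dye fluorescence, Fluo-4 NW | dosing = compound delivered in addition one of three | read-out = B-scored fluorescence response ratio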
RGS4 inh – RGS4 inhibitors, primary screen, cell-based, HEK293 M3R inducible RGS4, calcium flux; Regulator of G-protein signaling 4 (Homo sapiens), P49798; Fluo-4 calcium flux; stronger effect = higher value; triggered by carbachol at its EC20; B-score at 10 µM; actives 0.45% (n = 310,000); AID 463165, 2010;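 active = B-score, a plate-corrected calcium signal, over three deviations above library mean, with baseline fluorescence within five deviations of library mean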;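 note: RGS4 expression induced by doxycycline in cells with stable M3 receptor; B-score is computed from the integrated fluorescence ratio over baseline after carbachol; higher B-score means a larger calcium signal and so more RGS4 inhibition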
Target sequence (P49798 whole entry, looked up): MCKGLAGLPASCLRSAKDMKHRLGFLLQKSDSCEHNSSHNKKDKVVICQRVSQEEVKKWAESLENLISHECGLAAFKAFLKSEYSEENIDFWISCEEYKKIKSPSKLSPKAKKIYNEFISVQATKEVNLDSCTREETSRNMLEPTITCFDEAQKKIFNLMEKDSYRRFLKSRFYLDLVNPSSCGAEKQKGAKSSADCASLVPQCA
MrgX1 allo act – positive allosteric modulators of MrgX1, primary screen, HEK293 cells, Fluo-4 calcium flux. Mas-related G-protein coupled receptor member X1 (Homo sapiens), Q96LB2. FDSS; stronger effect = higher value. B-score at 10 µM. actives 0.63% (n = 310,000);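 active = plate-corrected calcium response at least 3 library SD above typical, normal starting fluorescence, not activating the receptor alone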;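 note: compound read alongside a low EC10 to EC30 dose of BAM8-22 agonist; peak minus trough fluorescence over baseline measured at the second addition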
MrgX1 antag – antagonists of human MrgX1 receptor, primary screen, HEK293 cells, Fluo-4 calcium flux; Mas-related G-protein coupled receptor member X1 (Homo sapiens), Q96LB2; BAM8-22 antagonism; stronger effect = lower value; B-score at 10 µM; actives 1.3% (n = 310,000); AID 588676, 2011;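 active = calcium-response B-score plate-corrected more than 3 library SD below zero, starting fluorescence within 5 deviations, no agonist response on first addition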;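 note: peak minus trough fluorescence over baseline after final BAM8-22 challenge near maximal dose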
RGS4 pot – RGS4 potentiators or activators, primary screen, cell-based, HEK293 M3R inducible RGS4, calcium flux. actives 0.92% (n = 310,000). B-score at 10 µM. carbachol calcium flux Fluo4; stronger effect = lower value;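 active = B-score of the integrated calcium signal more than 4 SD below the library mean, with starting fluorescence not abnormally high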;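 note: negative B-score means reduced calcium response which marks RGS4 activation or potentiation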
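Reagent: ECmax carbachol challenge; Test system: M3R-expressing HEK293 line, RGS4 induced by doxycycline; Schedule: overnight RGS4 induction, 30 min dye load 37 °C, 20 min compound RT; Detection: calcium dye Fluo4 fluorescence; Read-out: Agonist-evoked peak-minus-minimum fluorescence over baseline, integrated ratio, B score.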
Numbers stand for hits.

What do the screens show for `COc1cccc(Oc2ccc(OC)cc2C(=O)O)c1`?
MrgX1 ag: inactive; RGS4 inh: inactive; MrgX1 allo act: inactive; MrgX1 antag: inactive; RGS4 pot: inactive

How did CCC(C)Sc1cccc(-c2nc3ccc(C)cn3c2NCc2ccccc2)c1 (configuration not stated) do in these assays?
MrgX1 ag: inactive; RGS4 inh: inactive; MrgX1 allo act: inactive; MrgX1 antag: inactive; RGS4 pot: -7.62

How did O=C(O)CSc1nnnn1-c1ccccc1 do in these assays?
MrgX1 ag: inactive; RGS4 inh: inactive; MrgX1 allo act: inactive; MrgX1 antag: inactive; RGS4 pot: inactive

How did COc1cc(/C=N/NC(=O)C(=O)N2CCCC2)ccc1O do in these assays?
MrgX1 ag: inactive; RGS4 inh: inactive; MrgX1 allo act: inactive; MrgX1 antag: -6.7; RGS4 pot: inactive

How did O=C(c1ccc(Cl)cc1[N+](=O)[O-])N(Cc1ccccc1)Cc1ccccc1 do in these assays?
MrgX1 ag: inactive; RGS4 inh: inactive; MrgX1 allo act: inactive; MrgX1 antag: inactive; RGS4 pot: inactive

How did Nc1nonc1C(=O)N1CCCCC1 do in these assays?
MrgX1 ag: inactive; RGS4 inh: inactive; MrgX1 allo act: inactive; MrgX1 antag: inactive; RGS4 pot: inactive

How did O=C1CC(c2ccc(Cl)cc2)CC(=O)C1CS(=O)(=O)c1ccccc1 (configuration not stated) do in these assays?
MrgX1 ag: inactive; RGS4 inh: inactive; MrgX1 allo act: inactive; MrgX1 antag: inactive; RGS4 pot: -7.2

What do the screens show for `CS(=O)(=O)n1nc(OC(=O)c2cc(Br)ccc2Cl)cc1N`?
MrgX1 ag: inactive; RGS4 inh: inactive; MrgX1 allo act: inactive; MrgX1 antag: inactive; RGS4 pot: inactive

Results for CC1Cc2ccccc2N1C(=O)C1CCCCN1S(=O)(=O)c1ccccc1 (configuration not stated) ?
MrgX1 ag: inactive; RGS4 inh: inactive; MrgX1 allo act: inactive; MrgX1 antag: inactive; RGS4 pot: inactive

What do the screens show for `Cc1ccc(S(=O)(=O)Oc2ccccc2/C=C2/SC(=O)NC2=O)cc1`?
MrgX1 ag: 27; RGS4 inh: inactive; MrgX1 allo act: inactive; MrgX1 antag: inactive; RGS4 pot: inactive

What do the screens show for `CCOC(=O)c1c(CN(C)C)n(-c2ccc(C)cc2)c2cc(Br)c(O)cc12`?
MrgX1 ag: inactive; RGS4 inh: inactive; MrgX1 allo act: inactive; MrgX1 antag: inactive; RGS4 pot: inactive

Results for CC(C)c1ccc(NC2=CC(=O)CC(C)(C)C2)cc1 ?
MrgX1 ag: inactive; RGS4 inh: inactive; MrgX1 allo act: inactive; MrgX1 antag: inactive; RGS4 pot: inactive

What do the screens show for `CCn1c(/C=C/c2ccc(O)cc2)nc2ccccc2c1=O`?
MrgX1 ag: inactive; RGS4 inh: inactive; MrgX1 allo act: inactive; MrgX1 antag: inactive; RGS4 pot: inactive

How did COc1ccc(-n2cccc2/C=C/[N+](=O)[O-])cc1 do in these assays?
MrgX1 ag: 33; RGS4 inh: inactive; MrgX1 allo act: inactive; MrgX1 antag: inactive; RGS4 pot: inactive

What do the screens show for `Cc1ccc2ccccc2[n+]1CCCS(=O)(=O)[O-]`?
MrgX1 ag: inactive; RGS4 inh: inactive; MrgX1 allo act: inactive; MrgX1 antag: inactive; RGS4 pot: inactive

What do the screens show for `CSCCCNC(=S)Nc1cccc(S(=O)(=O)NC2=NCCC2)c1`?
MrgX1 ag: inactive; RGS4 inh: inactive; MrgX1 allo act: inactive; MrgX1 antag: inactive; RGS4 pot: inactive

Results for O=C(NCc1ccccn1)C(=O)N/N=C/c1ccccc1O ?
MrgX1 ag: inactive; RGS4 inh: inactive; MrgX1 allo act: inactive; MrgX1 antag: inactive; RGS4 pot: inactive

How did O=C(CCCCCNc1nc(=S)[nH]c2ccccc12)NCCc1ccc(Cl)cc1 do in these assays?
MrgX1 ag: inactive; RGS4 inh: inactive; MrgX1 allo act: 9.72; MrgX1 antag: inactive; RGS4 pot: inactive

How did O=[N+]([O-])c1cc(Br)cc(C=Nc2ccc3c(c2)OCO3)c1O do in these assays?
MrgX1 ag: inactive; RGS4 inh: inactive; MrgX1 allo act: inactive; MrgX1 antag: inactive; RGS4 pot: inactive

How did C/C(=N\OCC(=O)Nc1ccccc1C(=O)O)c1cccs1 do in these assays?
MrgX1 ag: inactive; RGS4 inh: inactive; MrgX1 allo act: inactive; MrgX1 antag: inactive; RGS4 pot: inactive

How did Cc1nn(-c2ccccc2)c2c1C(c1ccc([N+](=O)[O-])cc1)N1C(=N2)C(=O)Nc2ccccc21 (configuration not stated) do in these assays?
MrgX1 ag: inactive; RGS4 inh: inactive; MrgX1 allo act: inactive; MrgX1 antag: inactive; RGS4 pot: -9

Results for O=C1/C(=C/C=C/c2ccccc2)Oc2c1ccc(O)c2CN1CCN(CCO)CC1 ?
MrgX1 ag: inactive; RGS4 inh: inactive; MrgX1 allo act: inactive; MrgX1 antag: -5.7; RGS4 pot: inactive

What do the screens show for `CCCOc1ccc(N)cc1N`?
MrgX1 ag: inactive; RGS4 inh: inactive; MrgX1 allo act: inactive; MrgX1 antag: -6.68; RGS4 pot: inactive

What do the screens show for `COCCN(CCOC)C(=O)CN1C(=O)NC(Cc2c[nH]c3ccccc23)C1=O` (configuration not stated)?
MrgX1 ag: inactive; RGS4 inh: inactive; MrgX1 allo act: inactive; MrgX1 antag: inactive; RGS4 pot: inactive

How did CN(C1CCCCC1)S(=O)(=O)c1ccc2c(c1)c(=O)c(C(=O)NCCN1CCCC1)cn2C do in these assays?
MrgX1 ag: inactive; RGS4 inh: inactive; MrgX1 allo act: inactive; MrgX1 antag: -4.61; RGS4 pot: inactive

What do the screens show for `CSc1ccc(C2C(C(=O)c3ccco3)=C(O)C(=O)N2c2nnc(SC)s2)cc1` (configuration not stated)?
MrgX1 ag: inactive; RGS4 inh: inactive; MrgX1 allo act: inactive; MrgX1 antag: -5.4; RGS4 pot: inactive

How did CN(C)NC(=S)Nc1ccc(Cl)cc1 do in these assays?
MrgX1 ag: inactive; RGS4 inh: inactive; MrgX1 allo act: inactive; MrgX1 antag: -6.02; RGS4 pot: inactive

Results for Cc1cc(C)n(CCCNC(=O)CN(C)S(=O)(=O)c2ccc(Cl)cc2)n1 ?
MrgX1 ag: inactive; RGS4 inh: inactive; MrgX1 allo act: inactive; MrgX1 antag: inactive; RGS4 pot: inactive

What do the screens show for `O=C(N/N=C/c1c(O)n(-c2ccc(Cl)cn2)c(=O)c2ccccc12)c1ccncc1`?
MrgX1 ag: inactive; RGS4 inh: inactive; MrgX1 allo act: inactive; MrgX1 antag: inactive; RGS4 pot: -9.57

How did CCCCN(C(=O)c1cccc(S(=O)(=O)N2CCN(Cc3ccccc3)CC2)c1)c1ccccc1 do in these assays?
MrgX1 ag: inactive; RGS4 inh: inactive; MrgX1 allo act: inactive; MrgX1 antag: -4.7; RGS4 pot: inactive

Results for COc1cccc(CC(NC(C)=O)C(=O)NC2CCN(c3nnnn3-c3ccccc3)CC2)c1 (configuration not stated) ?
MrgX1 ag: inactive; RGS4 inh: inactive; MrgX1 allo act: inactive; MrgX1 antag: inactive; RGS4 pot: inactive

Results for Cc1ccc(CSCc2ccc(C(=O)NCCCN3CCOCC3)o2)cc1 ?
MrgX1 ag: inactive; RGS4 inh: inactive; MrgX1 allo act: 6.7; MrgX1 antag: inactive; RGS4 pot: inactive

How did COc1ccc(C(=O)Nc2ccccc2N2CCCC2)cc1S(=O)(=O)N1CCOCC1 do in these assays?
MrgX1 ag: inactive; RGS4 inh: inactive; MrgX1 allo act: inactive; MrgX1 antag: inactive; RGS4 pot: inactive
